Laboratory results published in paper PMC12394899 (RSC Medicinal Chemistry, 2025).

Tests used:
[1] = tested on: MDA-MB-231 cells; test: MTT assay, MDA-MB-231; assay type: cell-based; conditions: Homo sapiens, MDA-MB-231, 48 h, read-out: MTT IC50
How it was run: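 TNBC cells maintained in DMEM with 10% FBS at 37 °C, 5% CO2. About 10 000 cells/well seeded and exposed to test compound at 0.5–80 μM for 48 h, with 0.1% DMSO medium as control. MTT (1 mg mL−1) added for 4 h at 37 °C. Formazan dissolved in DMSO for 30 min at room temperature. Absorbance read at 540 nm.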

[2] = target: T1, rat α2,3-O-sialyltransferase ST3GAL1 (Rattus norvegicus, UniProt Q6H8N0); conditions: cited from earlier work
T1 sequence (Q6H8N0 1-340): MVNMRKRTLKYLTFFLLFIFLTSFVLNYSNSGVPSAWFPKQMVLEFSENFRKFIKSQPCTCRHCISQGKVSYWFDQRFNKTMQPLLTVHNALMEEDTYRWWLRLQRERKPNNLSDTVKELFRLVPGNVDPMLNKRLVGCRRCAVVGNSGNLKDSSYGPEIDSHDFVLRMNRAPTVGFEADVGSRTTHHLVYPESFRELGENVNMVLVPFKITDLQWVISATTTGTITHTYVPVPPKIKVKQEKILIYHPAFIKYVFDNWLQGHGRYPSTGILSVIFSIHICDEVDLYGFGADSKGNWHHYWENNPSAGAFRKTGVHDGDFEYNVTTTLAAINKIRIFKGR

Structure (SMILES)	IC50 [1]	ST3GAL1 % Inhibition at 500 μM [2]
c1ccc2c(Cc3c[nH]c4ccccc34)c[nH]c2c1 [3,3′-DIM, 3,3′-diindolylmethane]	40 to 80 µM	–
C[C@H](CCC(=O)O)[C@H]1CC[C@H]2[C@@H]3CC[C@@H]4C[C@H](O)CC[C@]4(C)[C@H]3CC[C@]12C [LCA, Lithocholic acid]	–	53%
